Measurements taken from ChEMBL document CHEMBL1800056, “Discovery of 2-(6-{[(6-fluoroquinolin-2-yl)methyl]amino}bicyclo[3.1.0]hex-3-yl)-N-hydroxypyrimidine-5-carboxamide (CHR-3996), a class I selective orally active histone deacetylase inhibitor” (J Med Chem, 2010).
Converted amounts (≈) assume the structure as drawn. Each block holds one compound with its values, some of them ahead of it. The source made the active and inactive calls. The calls are words filed in the database; no cut-off is given here.

Legend:
[1] = Aqueous solubility of the compound in PBS at pH 7.4; assay type: physicochemical
[2] = Antiproliferative activity against human […] cells after 72 hrs by WST-1 assay; assay type: functional; conditions: Homo sapiens, MCR5-SV2, 72 h
Method in brief: (§1)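 Cells seeded at (1-5) × 10³/well in serum-containing medium for 24 h at 37 °C, 5% CO₂. Inhibitor added at 0.6-10000 nM for 72 h, with WST-1 pulse over the final 4 h. Formazan read at 450 nm (reference 650 nm). Expressed as % inhibition of vehicle response; GI50 is the concentration inhibiting 50% of vehicle response; n = 6 replicates.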

[3] = tested on: HuT78; assay: Ratio of GI50 for SAHA to compound for human HUT78 cells after 72 hrs by WST-1 assay; assay type: functional
Method in brief: (§2)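 Cells seeded at (1-5) × 10³/well in serum-containing medium and grown 24 h at 37 °C, 5% CO₂. They were then exposed for 72 h to HDAC inhibitor (0.6-10000 nM), with SAHA run alongside in the same panel. WST-1 was added for the final 4 h and read at 450 nm (650 nm reference). GI50 taken as 50% inhibition of the vehicle response, n = 6.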

[4] = tested on: LoVo; assay: Antitumor activity against human LoVo cells xenografted in nude BALB/c mouse assessed as reduction in tumor volume at 50 mg/kg, po administered QD for 19 days; assay type: functional, organism-based; parameters: dose 50 mg/kg
Method in brief: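 LoVo colorectal xenograft grown subcutaneously in female BALB/c nude mice, run at EpiStem. Compound given orally daily at 25 or 50 mg/kg; tumor volume followed.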

[5] = Clearance in rat at 1 mg/kg, iv; assay type: ADME, organism-based; parameters: dose 1 mg/kg, route intravenous; conditions: in vivo
Method in brief: (§3)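 Rat single dose, iv 1 mg/kg or po 10 mg/kg, both in 1% DMSO-HPβC (11.25% w/v). AUC0-t in ng h/mL, clearance in (mL/min)/kg, t1/2 in h, F in %.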

[6] = tested on: Rattus norvegicus; assay: AUC (0 to t) in rat at 10 mg/kg, po; assay type: ADME, organism-based, Plasma; parameters: dose 10 mg/kg, route oral; conditions: in vivo; method in brief: as §3
[7] = Half life in dog at 10 mg/kg, po; assay type: ADME, organism-based, Canis lupus familiaris; parameters: dose 10 mg/kg, route oral; conditions: in vivo
Method in brief: (§4)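 Dog single dose: iv 1 mg/kg in 5% DMSO-HPβC (11.25% w/v); po 10 mg/kg in 5% DMSO-saline. AUC0-t in ng h/mL, clearance in (mL/min)/kg, t1/2 in h, F in %.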

[8] = Clearance in dog at 1 mg/kg, iv; assay type: ADME, organism-based, Canis lupus familiaris; parameters: dose 1 mg/kg, route intravenous; conditions: in vivo; method in brief: as §4
[9] = tested on: A2780; assay: Ratio of GI50 for SAHA to compound for human A2780 cells after 72 hrs by WST-1 assay; assay type: functional; method in brief: as §2
[10] = tested on: HepG2; assay: Ratio of GI50 for SAHA to compound for human HepG2 cells after 72 hrs by WST-1 assay; assay type: functional; method in brief: as §2
[11] = Half life in rat at 10 mg/kg, po; assay type: ADME, organism-based; parameters: dose 10 mg/kg, route oral; conditions: in vivo; method in brief: as §3
[12] = tested on: COR-L23; assay: Ratio of GI50 for SAHA to compound for doxorubicin-resistant human COR-L23 cells after 72 hrs by WST-1 assay; assay type: functional; method in brief: as §2
[13] = tested on: HCT-116; assay: Ratio of GI50 for SAHA to compound for human HCT116 cells after 72 hrs by WST-1 assay; assay type: functional; method in brief: as §2
[14] = tested on: PC-3; assay: Ratio of GI50 for SAHA to compound for human PC3 cells after 72 hrs by WST-1 assay; assay type: functional; method in brief: as §2
[15] = tested on: HCT-116; assay: Antitumor activity against human HCT116 cells xenografted in BALB/c mouse assessed as suppression of tumor growth at 50 mg/kg, po administered QD for 14 days; assay type: functional, organism-based; parameters: dose 50 mg/kg
Method in brief: (§5)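 HCT116 xenografts in female nude BALB/c mice, run at EpiStem. Oral daily dosing for 14 days in 5% DMSO-saline at 50 or 75 mg/kg. Tumor volume measured relative to start; drug concentrations in tumor and plasma measured.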

[16] = tested on: HepG2; assay: Antiproliferative activity against human HepG2 cells after 72 hrs by WST-1 assay; assay type: functional; conditions: Homo sapiens, HepG2, 72 h; method in brief: as §1
[17] = tested on: COR-L23; assay: Antiproliferative activity against human COR-L23 cells after 72 hrs by WST-1 assay; assay type: functional; conditions: Homo sapiens, COR-L23, 72 h; method in brief: as §1
[18] = tested on: DU-145; assay: Ratio of GI50 for SAHA to compound for human DU145 cells after 72 hrs by WST-1 assay; assay type: functional; method in brief: as §2
[19] = tested on: MIA PaCa-2; assay: Ratio of GI50 for SAHA to compound for human MIAPaCa2 cells after 72 hrs by WST-1 assay; assay type: functional; method in brief: as §2
[20] = tested on: LoVo; assay: Ratio of GI50 for SAHA to compound for human LoVo cells after 72 hrs by WST-1 assay; assay type: functional; method in brief: as §2
[21] = tested on: MOLT-4; assay: Antiproliferative activity against human MOLT4 cells after 72 hrs by WST-1 assay; assay type: functional; conditions: Homo sapiens, MOLT-4, 72 h; method in brief: as §1
[22] = Aqueous solubility of the compound in PBS at pH 5.5; assay type: physicochemical
[23] = tested on: MOLT-4; assay: Ratio of GI50 for SAHA to compound for human MOLT4 cells after 72 hrs by WST-1 assay; assay type: functional; method in brief: as §2
[24] = Oral bioavailability in dog at 10 mg/kg; assay type: ADME, organism-based, Canis lupus familiaris; conditions: in vivo; method in brief: as §4
[25] = tested on: COR-L23; assay: Ratio of GI50 for SAHA to compound for human COR-L23 cells after 72 hrs by WST-1 assay; assay type: functional; method in brief: as §2
[26] = Drug level in tumor of BALB/c mouse at 50 mg/kg, po administered daily for 14 days; assay type: ADME, organism-based, Neoplasm; parameters: dose 50 mg/kg, route oral; conditions: read-out: Drug uptake; method in brief: as §5
[27] = Ratio of GI50 for SAHA to compound for human […] cells after 72 hrs by WST-1 assay; assay type: functional; method in brief: as §2
[28] = tested on: Rattus norvegicus; assay: Oral bioavailability in rat at 10 mg/kg; assay type: ADME, organism-based; conditions: in vivo; method in brief: as §3
[29] = tested on: A549; assay: Ratio of GI50 for SAHA to compound for human A549 cells after 72 hrs by WST-1 assay; assay type: functional; method in brief: as §2
[30] = tested on: Mus musculus; assay: In-vivo inhibition of HDAC6 in human HCT116 cells xenografted CrTac:NCr-Fox1 nude mouse assessed as alpha-tubulin acetylation at 50 mg/kg, po administered daily for 16 days by Western blot analysis relative to control; assay type: functional, organism-based; parameters: dose 50 mg/kg; conditions: HCT-116
Method in brief: (§6)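 Female CrTac:NCr-Fox1(nu) mice, 6-8 weeks old, bearing bilateral sc HCT116 tumors (2 million cells). Daily oral 50 mg/kg in 10% DMSO-saline from day 6 (tumors ~5 mm) to day 16; vehicle controls. Tumor lysates taken 0.5, 1.0 and 4 h after the last dose. Western blot for acetylated histone H3 or α-tubulin, normalized to GAPDH.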

[31] = Drug level in tumor of BALB/c mouse at 75 mg/kg, po administered daily for 14 days; assay type: ADME, organism-based, Neoplasm; parameters: dose 75 mg/kg, route oral; conditions: read-out: Drug uptake; method in brief: as §5
[32] = Ratio of drug level in spleen to plasma of CrTac:NCr-Fox1(nu) athymic mouse at 50 mg/kg, po administered daily for 16 days; assay type: ADME, organism-based; parameters: dose 50 mg/kg, route oral
Method in brief: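 Female CrTac:NCr-Fox1(nu) athymic mice, 6-8 weeks old, inoculated bilaterally sc with 2 million HCT116 colon carcinoma cells. Dosing at 50 mg/kg po daily in 10% DMSO-saline started on day 6 (tumors approx. 5 mm diameter). Controls received vehicle alone. On day 16, plasma, spleen and tumor were collected and frozen for PK assays of drug levels.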

[33] = tested on: Mus musculus; assay: In-vivo inhibition of HDAC1 in human HCT116 cells xenografted CrTac:NCr-Fox1 nude mouse assessed as histone acetylation at 50 mg/kg, po administered daily for 16 days measured after hrs by Western blot analysis relative to control; assay type: functional, organism-based; parameters: dose 50 mg/kg; conditions: HCT-116; method in brief: as §6

solubility [1]: 1 µg/mL (≈ 2.54 µM) | clearance [5]: 134 mL/min/kg | AUCt [6]: 102 ng·h/mL | half-life [7]: 0.9 h | clearance [8]: 70 mL/min/kg | half-life [11]: 5.2 h | GI50 [16]: 230 nM | GI50 [21]: 31 nM | solubility [22]: 3 µg/mL (≈ 7.61 µM) | bioavailability [24]: 40% | concentration at 336 h [26]: 133 ng/mL | F [28]: 27%
Compound: O=C(NO)c1cnc(N2C[C@@H]3[C@H](C2)[C@H]3NCc2ccc3cc(F)ccc3n2)nc1 [NANATINOSTAT]
GI50 [2]: 110 nM | RatioGI50 [3]: 9.5 | Activity [4]: Active | RatioGI50 [9]: 15 | RatioGI50 [10]: 20 | RatioGI50 [12]: 5 | RatioGI50 [13]: 10.3 | RatioGI50 [14]: 12.5 | Activity [15]: Active | GI50 [17]: 105 nM | RatioGI50 [18]: 21.9 | RatioGI50 [19]: 12.5 | RatioGI50 [20]: 12.1 | RatioGI50 [23]: 21.6 | RatioGI50 [25]: 10.5 | RatioGI50 [27]: 19 | RatioGI50 [29]: 22.8

clearance [8]: 63 mL/min/kg | concentration at 336 h [31]: 28 ng/mL | GI50 [16]: 470 nM | GI50 [21]: 71 nM | Kp at 384 h [32]: 4 | bioavailability [24]: 56%
Compound: O=C(NO)c1cnc(N2C[C@@H]3[C@H](C2)[C@H]3NCc2ccc(Cl)cc2)nc1
inhibition [30]: inactive | GI50 [17]: 210 nM | inhibition [33]: Active
